# Measurements taken from ChEMBL document CHEMBL1146002, “Substituted N-(2-aminophenyl)-benzamides, (E)-N-(2-aminophenyl)-acrylamides and their analogues: novel classes of histone deacetylase inhibitors” (Bioorg Med Chem Lett, 2006).
# Active and inactive are the calls of the source. The calls are words filed in the database; no cut-off is given here.
# Columns and labels:
# [1] = Half life in iv dosed rat; assay type: ADME, organism-based; conditions: in vivo
# [2] = Bioavailability in rat; assay type: ADME, organism-based; conditions: in vivo
# Histone deacetylase 1 = Histone deacetylase 1 (Homo sapiens, UniProt Q13547); test: Inhibition of human recombinant HDAC1
# HMEC = test: Cytotoxicity against human HMEC cells; assay type: functional, cell-based
# In short: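 Cytotoxicity toward normal cells was measured as inhibition of proliferation of human normal mammary epithelial cells (HMEC), reported as IC50.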
# [3] = target: Histone deacetylase (Homo sapiens) (UniProt Q13547+O15379+Q9UBN7+Q92769+Q9UQL6+Q8WUI4+Q9BY41+Q96DB2+P56524+Q9UKV0+Q969S8); test: Inhibition of HDAC assessed as ability to induce histone acetylation in human T24 cells; assay type: functional, cell-based; conditions: T-24
# In short: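 T24 human bladder carcinoma cells treated at […] for 16 h. Histones acid-extracted, separated by SDS–PAGE and immunoblotted with antibodies specific for acetylated histone H4; total H4 also probed. Dose-dependence judged from blot.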
# T-24 = test: Induction of p21 WAF1/Cip1 transcription in human T24 cells assessed by luciferase reporter gene activity; assay type: functional, cell-based
# HCT-116 [4] = test: Cell cycle arrest in human HCT116 cells at G2/M phase; assay type: functional, cell-based
# In short: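 HCT116 cells treated with compounds in 1% DMSO for 16 h, then harvested by trypsinization and fixed. DNA was stained with propidium iodide and analysed by flow cytometry. The (G2+M)/S ratio is the percentage of gated cells in G2/M divided by the percentage in S phase.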
# HCT-116 [5] = test: Antiproliferative activity against human HCT116 cells by MTT assay; assay type: functional, cell-based
# HCT-116 [6] = test: Antitumor activity against human HCT116 cells xenografted in mouse at 50 mg/kg, ip; assay type: functional; conditions: HCT-116, ip, route intraperitoneal, read-out: TGI
# In short: (§1)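 Human tumour cells grown as xenografts in mice; compounds given daily by intraperitoneal injection. Antitumour activity is expressed as % tumour growth inhibition relative to vehicle-treated controls. Body weight was followed as the measure of gross toxicity.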
# SW48 = test: Antitumor activity against human SW48 cells xenografted in mouse at 50 mg/kg, ip; assay type: functional; conditions: route intraperitoneal, read-out: TGI; in short: as §1
# Histone deacetylase 1, sequence (Q13547 whole entry): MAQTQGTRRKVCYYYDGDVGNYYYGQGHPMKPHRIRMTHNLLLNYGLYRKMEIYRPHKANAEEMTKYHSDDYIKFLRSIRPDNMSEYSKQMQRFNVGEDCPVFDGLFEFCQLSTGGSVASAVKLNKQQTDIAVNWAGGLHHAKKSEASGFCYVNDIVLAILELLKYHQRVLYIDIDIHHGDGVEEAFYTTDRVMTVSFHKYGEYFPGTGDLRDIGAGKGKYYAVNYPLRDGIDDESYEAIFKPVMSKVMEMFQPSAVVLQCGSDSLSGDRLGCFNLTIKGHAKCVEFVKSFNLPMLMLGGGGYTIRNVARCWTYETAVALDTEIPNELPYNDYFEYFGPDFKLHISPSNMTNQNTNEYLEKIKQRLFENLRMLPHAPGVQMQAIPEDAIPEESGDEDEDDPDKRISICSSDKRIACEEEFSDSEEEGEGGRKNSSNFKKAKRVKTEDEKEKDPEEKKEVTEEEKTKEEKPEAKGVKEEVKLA
SMILES,IC50 (Histone deacetylase 1) [µM],IC50 (HCT-116 [5]) [µM],further results
Nc1ccccc1NC(=O)/C=C/c1ccc(NCc2ccc([N+](=O)[O-])cc2)cc1,4,15,–
COc1cc(CNc2ccc(C(=O)Nc3ccccc3N)cn2)cc(OC)c1OC,5,3,–
Nc1ccccc1NC(=O)/C=C/c1ccc(NCc2ccncc2)nc1,4,7,–
COc1ccc(CNc2ccc(/C=C/C(=O)Nc3ccccc3N)cc2)cc1,4,–,–
Nc1ccccc1NC(=O)/C=C/c1ccc(NCc2ccc(OC(F)(F)F)cc2)cc1,5,50,–
COc1ccc(NCc2ccc(/C=C/C(=O)Nc3ccccc3N)cc2)cc1,4,–,–
COc1ccccc1NCc1ccc(/C=C/C(=O)Nc2ccccc2N)cc1,22,–,–
COc1ccc(NCc2ccc(C(=O)Nc3ccccc3N)cc2)cc1OC,–,–,inhibition in vivo at 50 mg/kg (HCT-116 [6]): 66%; inhibition in vivo at 50 mg/kg (SW48): 66%; half-life [1]: 0.7 h; IC50 (HMEC): 15 µM; Activity [3]: Dose-dependent effect; Activity (T-24): Active; Activity (HCT-116 [4]): Active
Nc1ccccc1NC(=O)/C=C/c1ccc(NCc2ccncc2)cc1,10,2,–
Nc1ccccc1NC(=O)/C=C/c1ccc(NCCCc2ccccc2)nc1,3,2,–
COc1cccc(NCc2ccc(/C=C/C(=O)Nc3ccccc3N)cc2)c1,17,10,–
Nc1ccccc1NC(=O)/C=C/c1ccc(NCc2ccc(F)cc2)nc1,5,2,–
COc1cc(CNc2ccc(/C=C/C(=O)Nc3ccccc3N)cn2)cc(OC)c1OC,4,–,–
COc1ccc(CNc2ccc(C(=O)Nc3ccccc3N)cc2)cc1OC,4,–,–
COc1cc(N(C)Cc2ccc(/C=C/C(=O)Nc3ccccc3N)cc2)cc(OC)c1OC,3,5,–
CN(C)c1ccc(CNc2ccc(/C=C/C(=O)Nc3ccccc3N)cn2)cc1,4,3,–
COc1cc(NCc2ccc(/C=C/C(=O)Nc3ccccc3N)cn2)cc(OC)c1OC,3,–,–
COc1ccc(CNc2ccc(C(=O)Nc3ccccc3N)cn2)cc1,4,–,–
Nc1ccccc1NC(=O)/C=C/c1ccc(CNc2ccccc2)cc1,17,11,–
COc1cc(CNc2ccc(C(=O)Nc3ccccc3N)cc2)cc(OC)c1OC,3,2,–

# Continued, in another order:
IC50 (Histone deacetylase 1) [µM],IC50 (HCT-116 [5]) [µM],SMILES,further results
2,–,COc1cc(NCc2ccc(/C=C/C(=O)Nc3ccccc3N)cc2)cc(OC)c1OC,half-life [1]: 1.8 h; bioavailability [2]: 65%; IC50 (HMEC): 39 µM; Activity [3]: Dose-dependent effect; Activity (T-24): Active; Activity (HCT-116 [4]): Active
3,2,COc1cc(NCc2ccc(C(=O)Nc3ccccc3N)cc2)cc(OC)c1OC,–
3,–,Nc1ccccc1NC(=O)/C=C/c1ccc(NCc2ccccc2)nc1,–
3,–,COc1ccc(CCNc2ccc(C(=O)Nc3ccccc3N)cn2)cc1,–
0.6,2,COc1ccc(NCc2ccc(C(=O)Nc3ccccc3N)cc2)cc1,–
2,5,COc1ccc(NCc2ccc(/C=C/C(=O)Nc3ccccc3N)cc2)cc1OC,–
2,5,Nc1ccccc1NC(=O)/C=C/c1ccc(NCCNc2ccccc2)nc1,–
2,4,Nc1ccccc1NC(=O)/C=C/c1ccc(NCc2ccc(OC(F)(F)F)cc2)nc1,–
2,1,COc1ccc(CNc2ccc(C(=O)Nc3ccccc3N)cc2)cc1,–
2,–,COc1ccc(CNc2ccc(/C=C/C(=O)Nc3ccccc3N)cn2)cc1,–
